Experimental data from ChEMBL document CHEMBL1139836, “Development of orally bioavailable and CNS penetrant biphenylaminocyclopropane carboxamide bradykinin B1 receptor antagonists” (J Med Chem, 2007).
Active and inactive are the calls of the source.

Columns and labels:
[1] = tested on: Mus musculus; experiment: Effect on complete Freund's adjuvant-induced hypersensitivity in mouse at 6 mg/kg, po; format: functional, organism-based; set-up: dose 6 mg/kg
How it was run: (§1)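 Humanized B1 knock-in mice and wild-type mice, 8-13 weeks old. Injected intraplantar with 30 µL of 50% CFA; 24 h later tested for von Frey tactile threshold (Dixon up-down). Then dosed po at 6, 20 or 60 mg/kg or vehicle (0.5% methylcellulose with 10 mg/mL malic acid, pH 4, 10 mL/kg). Paw withdrawal threshold read at 60 min. Two-way repeated-measures ANOVA with Tukey test.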

[2] = tested on: Rhesus monkey; experiment: Antidepressor effect in iv dosed rhesus monkey measured as blockade of DAK-induced blood pressure response; format: functional, Macaca mulatta
How it was run: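 Conscious rhesus monkeys primed with LPS 20 µg/kg iv and given 2 h equilibration. Baseline depressor response to des-Arg10-kallidin 0.3 µg/kg iv measured twice. Antagonist given as rising iv bolus doses of 3, 10, 30 and 100 µg/kg, each 5 min before a DAK challenge, with the fall in mean arterial pressure recorded. Plasma sampled 2 min after each dose. Crossover against vehicle, n = 3.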

[3] = Half life in rhesus monkey at 3 mg/kg, po and 1 mg/kg, iv; format: ADME, organism-based, Macaca mulatta; details: in vivo
How it was run: (§2)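 Rhesus monkeys, n = 2, dosed orally at 3 mg/kg and iv at 1 mg/kg. F%, half-life in hours, clearance in mL/min/kg.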

[4] = Clearance in Mongrel dog at 3 mg/kg, po and 1 mg/kg, iv; format: ADME, organism-based, Canis lupus familiaris; details: in vivo
How it was run: (§3)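 Mongrel dogs, n = 2, dosed orally at 3 mg/kg and iv at 1 mg/kg. F%, half-life in hours, clearance in mL/min/kg.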

[5] = Clearance in rhesus monkey at 3 mg/kg, po and 1 mg/kg, iv; format: ADME, organism-based, Macaca mulatta; details: in vivo; how it was run: as §2
[6] = Oral bioavailability in Sprague-Dawley rat at 10 mg/kg, po and 2 mg/kg, iv; format: ADME, organism-based; details: in vivo
How it was run: (§4)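 Sprague-Dawley rats, n = 3, dosed orally at 10 mg/kg and iv at 2 mg/kg. F% from oral versus iv exposure; half-life in hours, clearance in mL/min/kg.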

[7] = Oral bioavailability in rhesus monkey at 3 mg/kg, po and 1 mg/kg, iv; format: ADME, organism-based, Macaca mulatta; details: in vivo; how it was run: as §2
[8] = Stability in monkey hepatocytes; format: ADME, cell-based, Macaca mulatta, Hepatocyte; details: rhesus monkey
[9] = target: T1, B1 bradykinin receptor (Homo sapiens, UniProt P46663); experiment: Plasma concentration in hB1 knock-in-mouse at 20 mg/kg, po after 1 hr; format: ADME, organism-based; set-up: dose 20 mg/kg, route oral
T1 sequence (P46663 whole entry): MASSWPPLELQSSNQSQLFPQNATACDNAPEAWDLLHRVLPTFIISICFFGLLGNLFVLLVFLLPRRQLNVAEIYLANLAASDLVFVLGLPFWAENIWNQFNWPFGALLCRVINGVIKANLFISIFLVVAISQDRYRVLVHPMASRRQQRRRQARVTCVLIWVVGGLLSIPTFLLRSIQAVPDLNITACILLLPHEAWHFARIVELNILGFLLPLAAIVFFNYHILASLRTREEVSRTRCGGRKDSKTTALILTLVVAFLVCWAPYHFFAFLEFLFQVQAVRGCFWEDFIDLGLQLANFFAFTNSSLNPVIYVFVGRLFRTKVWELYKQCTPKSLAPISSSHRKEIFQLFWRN
How it was run: (§5)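 hB1 knock-in mice with CFA paw inflammation, dosed po at 6, 20 or 60 mg/kg in 0.5% methylcellulose with 10 mg/mL malic acid, pH 4. Plasma collected 60 min after dosing, following behavioural testing.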

[10] = Half life in Sprague-Dawley rat at 10 mg/kg, po and 2 mg/kg, iv; format: ADME, organism-based; details: in vivo; how it was run: as §4
[11] = Half life in Mongrel dog at 3 mg/kg, po and 1 mg/kg, iv; format: ADME, organism-based, Canis lupus familiaris; details: in vivo; how it was run: as §3
[12] = target: T1, B1 bradykinin receptor; experiment: Plasma concentration in hB1 knock-in-mouse at 6 mg/kg, po after 1 hr; format: ADME, organism-based; set-up: dose 6 mg/kg, route oral; how it was run: as §5
[13] = Ratio of drug level in brain against plasma in African green monkey at 2 mg/kg, iv; details: read-out: BPR
[14] = Stability in dog liver microsomes; format: ADME, Canis lupus familiaris, Microsome
[15] = target: T1, B1 bradykinin receptor; experiment: Plasma concentration in hB1 knock-in-mouse at 60 mg/kg, po after 1 hr; format: ADME, organism-based; set-up: dose 60 mg/kg, route oral; how it was run: as §5
[16] = tested on: Mus musculus; experiment: Effect on complete Freund's adjuvant-induced hypersensitivity in mouse at 60 mg/kg, po; format: functional, organism-based; set-up: dose 60 mg/kg; how it was run: as §1
[17] = Oral bioavailability in Mongrel dog at 3 mg/kg, po and 1 mg/kg, iv; format: ADME, organism-based, Canis lupus familiaris; details: in vivo; how it was run: as §3
[18] = tested on: Mus musculus; experiment: Effect on complete Freund's adjuvant-induced hypersensitivity in mouse at 20 mg/kg, po; format: functional, organism-based; set-up: dose 20 mg/kg; how it was run: as §1
[19] = target: T2, B1 bradykinin receptor (Homo sapiens) (UniProt P46663); experiment: Reversal of complete Freund's adjuvant-induced hyperalgesia in orally dosed hB1 knock-in-mouse; format: functional, organism-based; how it was run: as §1
T2 sequence (whole entry): T1 sequence (P46663 whole entry)

[20] = Stability in rat hepatocytes; format: ADME, cell-based, Hepatocyte
[21] = tested on: Liver microsomes; experiment: Stability in rat liver microsomes; format: ADME, Microsome
[22] = Clearance in Sprague-Dawley rat at 10 mg/kg, po and 2 mg/kg, iv; format: ADME, organism-based; details: in vivo; how it was run: as §4
[23] = tested on: Liver microsomes; experiment: Stability in human liver microsomes; format: ADME, Microsome
[24] = Stability in monkey liver microsomes; format: ADME, Macaca mulatta, Microsome; details: rhesus monkey
[25] = Stability in human hepatocytes; format: ADME, cell-based, Hepatocyte

half-life [3]: 1.7 h
clearance [4]: 9 mL/min/kg
clearance [5]: 13 mL/min/kg
bioavailability [6]: 34%
bioavailability [7]: 31%
Stability [8]: Stable
concentration at 1 h [9]: 3.5 µM
half-life [10]: 0.4 h
half-life [11]: 1.8 h
concentration at 1 h [12]: 1 µM
Kp [13]: 0.4
Stability [14]: Stable
concentration at 1 h [15]: 5 µM
bioavailability [17]: 33%
ED50 [19]: 9.76 mg/kg
Stability [20]: Stable
Stability [21]: Stable
clearance [22]: 40 mL/min/kg
Stability [23]: Stable
Stability [24]: Stable
Stability [25]: Stable
SMILES: COC(=O)c1c(Cl)cccc1-c1ccc([C@@H](C)NC(=O)C2(NC(=O)C(F)(F)F)CC2)c(F)c1 [MK0686]
Activity [1]: inactive
AD90 [2]: 0.047 mg/kg
Activity [16]: inactive
Activity [18]: inactive
